Screening data from PubChem BioAssay.
In the library only some 2.9% were active in any assay of this set; here they are far more common.
Runt-CBFb FRET – blocks binding of human RUNX1 Runt domain to CBFb. inhibition, % at 20 µM. Cerulean-Runt/Venus-CBFb FRET ratio 530/480, 1 h. Q01196+Q13951. 220,000 tested, 0.46% active;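 active = inhibition over about 50% at 20 µM in the single-dose screen, limit read from the data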;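 note: 0% = DMSO wells and 100% = excess unlabeled CBFb competitor control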
Target sequence (Q01196 whole entry, looked up, the tested form may be a part): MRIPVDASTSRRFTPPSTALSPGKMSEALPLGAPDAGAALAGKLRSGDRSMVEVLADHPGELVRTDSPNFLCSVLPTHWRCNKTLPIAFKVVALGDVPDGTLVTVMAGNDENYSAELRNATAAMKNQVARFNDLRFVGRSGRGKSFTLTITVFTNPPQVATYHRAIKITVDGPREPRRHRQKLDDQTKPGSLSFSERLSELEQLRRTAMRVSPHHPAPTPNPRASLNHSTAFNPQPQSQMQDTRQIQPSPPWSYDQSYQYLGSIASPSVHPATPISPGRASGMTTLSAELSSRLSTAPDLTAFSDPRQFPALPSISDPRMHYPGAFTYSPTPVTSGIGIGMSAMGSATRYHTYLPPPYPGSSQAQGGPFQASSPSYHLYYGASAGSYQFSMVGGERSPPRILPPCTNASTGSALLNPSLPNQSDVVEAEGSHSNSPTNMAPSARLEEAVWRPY
Target sequence (Q13951 whole entry, looked up, the tested form may be a part): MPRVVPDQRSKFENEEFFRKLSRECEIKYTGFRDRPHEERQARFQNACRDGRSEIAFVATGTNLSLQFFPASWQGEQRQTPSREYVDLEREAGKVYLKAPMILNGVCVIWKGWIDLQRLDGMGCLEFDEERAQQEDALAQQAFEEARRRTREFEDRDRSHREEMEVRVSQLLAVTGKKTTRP
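System: Cerulean-labeled Runt domain protein | Quantity: 100 nM of each labeled protein | Schedule: 1 h compound exposure, room temperature | Detection: Fluorescence energy transfer, 422 nm excitation, 530/480 nm emission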
AI-2 QS mod – modulators of Vibrio harveyi AI-2 quorum sensing system | Vibrio harveyi JMH597 AI-2 luminescence/OD600 ratio, 9 h; hits give low values; strain lacks LuxN and CqsS sensors; 0 = neutral-control median | activity change, % at 7.5 µM | 300,000 tested, 0.4% active; in the data active = activity change below about -75%, passing the limit was not always enough; inconclusive = no clear call, values can overlap the other calls;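 note: luminescence divided by OD600 gain over 9 h not by final OD600 alone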
Runt-SMMHC FRET – Runt domain-CBFb-SMMHC interaction inhibition. Cerulean-Runt/Venus-CBFb-SMMHC FRET ratio 530/480, 1 h. inhibition, % at 20 µM. 220,000 tested, 0.74% active. Q01196+Q13951;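 active = mean inhibition across duplicate retests at 20 µM reaching about 50%, limit read from the data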;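 note: 0% = DMSO wells and 100% = wells with excess untagged CBFb-SMMHC; inhibitors lower the FRET ratio by blocking Runt binding to CBFb-SMMHC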
RanGTP-Impb inh – inhibitors of RanGTP-importin-beta interaction, primary screen, biochemical, FRET, CFP-Ran, YFP-importin-beta, homogeneous | 300,000 tested, 1.1% active | cell-free CFP-Ran/YFP-importin-beta FRET ratio | AID 2216 | inhibition, % (concentration not given with the values);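 active = more than half of the replicate wells show a fall in the fluorescence ratio signal beyond about 16%, limit read from the data, passing the limit was not always enough; inconclusive = exactly half of the replicate wells pass the set limit; inactive = fewer than half of replicates pass the limit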;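 note: 0% = DMSO wells and 100% = Ran loaded with GDP instead of GTP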
Wee1 degr inh – inhibitors of human Wee1 degradation. P30291. HeLa Luc-Wee1K328M stability, luciferase luminescence; 100% = proteasome inhibitor MG132 effect. 220,000 tested, 1.2% active. reporter increase, % at 5 µM. AID 1321;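 active = activation above the mean of all tested compounds plus 3 SD, set per screening run, cut at about 8.8% in these data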;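 note: cells exposed to compound for 20 h before luminescence read; 0% = DMSO alone and 100% = MG132 at 30 µM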
KLK7 zymogen act – activators of human kallikrein-7 zymogen. P49862. purified proKLK7, EDANS-DABCYL substrate fluorescence; 100% is mature enzyme control, 0% vehicle. activation, % at 7 µM. 370,000 tested, 0.9% active;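 active = activation above the mean of all tested compounds plus 3 SD, computed per campaign excluding outliers beyond control limits, cut at about 13% in these data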
Wee1 degr conf – confirmation of human Wee1 degradation inhibitors | HeLa Luc-Wee1K328M degradation, luminescence; vehicle 0%, proteasome-blocked wells 100% | activation, % at 5 µM | shares compounds with Wee1 degr inh | AID 1410 | 1,100 tested, 4% active; in the data active = activation above about 8.9%
* marks the source's active call; other numbers are inactive results; ? = inconclusive; . = not tested or not shown.

SMILES	Runt-CBFb FRET	AI-2 QS mod	Runt-SMMHC FRET	RanGTP-Impb inh	Wee1 degr inh	KLK7 zymogen act	Wee1 degr conf
COc1cc(/C=N/n2nnnc2N)cc(OC)c1OC	0	14	2	-2	0	1	.
COCCn1cc(C(=O)NCCCN2CCC(C)CC2)c2c3ccccc3n(C)c2c1=O	1	22	1	-4	14*	0	1
Cc1ccc(CN2CC(C(=O)NCCC3=CCCCC3)CC2=O)cc1 (configuration not stated)	.	.	.	.	.	0	.
O=C1C=CC(O)(c2cc(=O)c3c(O)cc(O)cc3o2)C=C1	9	24	6	7	41*	1	69*
CC1(C)NC(=O)N(CCCCOc2ccccc2[N+](=O)[O-])C1=O	1	13	-9	-2	11*	.	2
CCC1CCC(NC(=O)Nc2cccc(OC)c2)CC1 (configuration not stated)	0	5	-2	0	16*	0	4
Cc1cccc(-c2cccc3c4c([nH]c23)[C@@H]2C[C@H](N(C)C(=O)C3CCCCC3)[C@H]([C@H](C)O)CN2CC4)c1	.	.	.	.	.	1	.
COc1cccc(C2=NOC(C(=O)N3CCN(c4ccccc4)CC3)C2)c1OC (configuration not stated)	.	22	-2	4	31*	1	3
O=C(Nc1ccccc1C(=O)N1CCOCC1)c1ccc(Br)cc1	.	4	.	2	.	.	.
Cc1ccccc1CS(=O)(=O)Cc1ccc(C(=O)Nc2cccc(Cl)c2F)o1	.	.	.	.	.	0	.
COc1ccc(-c2[nH]c(-c3ccc(C(=O)O)cc3)nc2-c2ccccc2)cc1	.	10	-2	?	0	3	.
COc1cc(C2CC(=O)N3CN(Cc4ccco4)CSC3=C2C#N)ccc1OCc1ccccc1 (configuration not stated)	-1	7	28	0	-2	0	.
Cn1c(=O)c2c(ncn2CCCc2ccccc2)n(C)c1=O	-3	6	1	-11	12*	0	2
Cn1c(=O)c2c(nc(SCCN3CCOCC3)n2C)n(C)c1=O	.	3	.	4	.	0	.
Cc1ccc(NC(=O)Nc2cccc([N+](=O)[O-])c2)cc1F	-1	-6	-9	-2	-1	0	.
Cc1nc2c3ccccc3nc(NNC(=O)CCC(=O)NCCN3CCN(c4ccccc4)CC3)n2n1	.	10	.	-3	.	0	.
CCOC(=O)c1oc2cc(OC(C)=O)ccc2c(=O)c1-c1ccc(OC)c(OC)c1	-3	-2	-2	0	9.3*	0	.
Cc1ccc(NS(=O)(=O)c2ccc(C(=O)NCC3CCCO3)cc2)cc1 (configuration not stated)	0	21	1	1	11*	1	.
COc1ccc(/C=N/N=C(\N)c2nonc2N)cc1OC	3	23	0	-2	11*	-1	0
O=C(Cn1cnc2c(nnn2-c2ccccc2)c1=O)NCc1ccc(F)cc1	1	10	0	2	0	0	.
CCOC(=O)/C=C1\SCC(=O)N1CC(=O)NC(c1ccccc1)c1ccccc1	-5	12	0	-3	2	0	.
CC(=O)O[C@H]1[C@H](C)OC=C[C@@H]1OC(C)=O	.	9	.	2	.	1	.
C(=N\Nc1nc2ccccc2[nH]1)/c1ccc2c(c1)OCO2	2	123	2	-1	12*	-1	3
COc1ccc(C2CN=NC2C(=O)c2ccccc2)cc1 (configuration not stated)	-2	.	-16	.	0	-1	.
Cc1cccc(C)c1NC(=O)C(c1ccccc1F)n1c(=O)c(-c2ccccc2)nc2ccccc21 (configuration not stated)	.	.	.	.	.	-3	.
SMILES	Runt-CBFb FRET	AI-2 QS mod	Runt-SMMHC FRET	RanGTP-Impb inh	Wee1 degr inh	KLK7 zymogen act	Wee1 degr conf
CNc1nc(-c2ccc3c(c2)CCN3C(=O)c2ccccc2F)cs1	4	28	2	1	11*	0	7
CCC(C)NC(=O)c1c(-c2cc(Cl)c(OC)c(Cl)c2)noc1C (configuration not stated)	0	-2	2	-3	1	0	.
CCOC(=O)c1c(C)[nH]c(C(=O)N/N=C\c2ccccc2O)c1C	5	14	8	7	12*	-6	9
C=CCNC(=S)N1CCN(S(=O)(=O)c2ccc(C)cc2)CC1	-1	11	-1	0	17*	0	3
CN(C)c1ccc(-c2nnc(-c3cccs3)o2)cc1	2	-6	2	1	15*	5	-1
CCS(=O)(=O)Nc1cccc(-c2nc3cccnc3s2)c1	0	12	-2	0	12*	-1	0
CCOC(=O)C1=C(C)OC(N)=C(C#N)C1c1ccccc1 (configuration not stated)	1	9	-3	-5	0	0	.
CCn1c(SCC(=O)NC2CC2)nc2ccccc21	.	.	.	.	.	1	.
Cc1cc(N2CCCC2)nc(N2C3CCC2CC(O)(c2ccc(F)cc2)C3)n1 (configuration not stated)	0	10	-2	-3	16*	.	-3
O=C(Nc1ccc(Cl)c(Cl)c1)Nc1nccs1	2	26	0	1	14*	0	25*
CCOC(=O)c1c(C)n(S(=O)(=O)c2ccc(C)cc2)c2ccc(O)c(C(=O)O)c12	.	-12	.	3	.	0	.
CC(=O)c1ccc(NC(=O)COC(=O)C2C3CC4OC(=O)C2C4C3)cc1 (configuration not stated)	.	-3	.	2	.	-1	.
COC(=O)c1ccc(C(=O)OC)c(NC(=S)N2CC(C)CC(C)C2)c1 (configuration not stated)	14	28	29	?	2	-1	.
CC(C(=O)c1c[nH]c(C(=O)N=CN(C)C)c1)c1ncc(C(F)(F)F)cc1Cl (configuration not stated)	-1	8	-2	1	14*	1	2
Fc1ccc(-c2nnc(CSc3nnc(-c4cccs4)o3)o2)cc1	0	22	3	-1	1	0	.
FC(F)(F)c1ccc(NC(=S)NCc2ccccc2)cc1	0	-71	-2	-2	19*	0	0
COC(=O)CC1=NN(c2ccc(OC)cc2)C(=O)C1	-2	18	-8	-1	12*	1	2
CN(C)c1ccc(P(=O)(OC2CCCCC2)C(O)c2cccnc2)cc1 (configuration not stated)	-2	10	3	-2	12*	0	4
CCOc1ccccc1OCC(=O)Nc1ccc(N2CCCCC2)cc1	0	-2	0	?	-1	0	.
COC(=O)/C(=C1/Oc2ccc(C)cc2S1)C(F)(F)F	2	27	3	?	-4	1	.
